Experimental data: ChEMBL document CHEMBL1255401, “Penicillin sulfone inhibitors of class D beta-lactamases” (Antimicrob Agents Chemother, 2010)
pKi: −log10 of the molar value.

Assays:
[1] = system: Escherichia coli; test: Antibacterial activity against Escherichia coli DH10B harboring RGN238 plasmid containing Beta-lactamase OXA-1 at 4 ug/ml in presence of increasing concentrations of piperacillin by broth agar dilution assay; assay type: functional
Summary of the method: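 Lysogeny broth agar dilution MIC on E. coli DH10B carrying plasmid RGN238 with blaOXA-1. Piperacillin tested at increasing concentrations with the inhibitor held at a constant 4 μg/ml. Plates inoculated by Steers replicator with 10 μl of a diluted overnight culture containing 10^4 CFU.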

[2] = Inhibition of Beta-lactamase OXA-17 expressed in Escherichia coli BL21 (DE3) by nitrocefin hydrolysis assay
Summary of the method: (§1)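 Competition assay at room temperature in 50 mM sodium phosphate with 20 mM bicarbonate, run in triplicate. Enzyme at 11 nM, reporter substrate 50 μM nitrocefin, inhibitor at 4 μM to 9 mM depending on inhibitor and enzyme. Initial velocities taken immediately after mixing, 1/v plotted against [I] and fitted linearly. Ki obtained as y-intercept divided by slope.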

[3] = Inhibition of Beta-lactamase OXA-24/40 expressed in Escherichia coli BL21 (DE3) by nitrocefin hydrolysis assay; summary of the method: as §1
[4] = Inhibition of Beta-lactamase OXA-14 expressed in Escherichia coli BL21 (DE3) by nitrocefin hydrolysis assay; summary of the method: as §1
[5] = Inhibition of Beta-lactamase OXA-10 expressed in Escherichia coli BL21 (DE3) by nitrocefin hydrolysis assay; summary of the method: as §1
[6] = Inhibition of Beta-lactamase OXA-1 expressed in Escherichia coli BL21 (DE3) by nitrocefin hydrolysis assay; summary of the method: as §1
[7] = Activity of Beta-lactamase OXA-1 expressed in Escherichia coli BL21 (DE3)
Summary of the method: (§2)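 OXA-1 from E. coli BL21(DE3) with pET 12a(+) blaOXA-1, IPTG-induced (0.2 mM), released with lysozyme/EDTA, purified by preparative isoelectric focusing. Continuous spectrophotometric hydrolysis assays of oxacillin, ampicillin, nitrocefin and cephaloridine at room temperature in 50 mM sodium phosphate with 20 mM bicarbonate, run in triplicate. Initial rates versus substrate concentration fitted to give kcat, Km and kcat/Km.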

[8] = Ratio of Kcat to Km for Beta-lactamase OXA-1 expressed in Escherichia coli BL21 (DE3); summary of the method: as §2

| SMILES | MIC [1] [µg/mL] | pKi [2] | pKi [3] | pKi [4] | pKi [5] | pKi [6] | Km [7] [µM] | kcat [7] [s⁻¹] | kcat/Km [8] [µM⁻¹ s⁻¹] |
| --- | --- | --- | --- | --- | --- | --- | --- | --- | --- |
| C[C@]1(Cn2ccnn2)[C@H](C(=O)O)N2C(=O)C[C@H]2S1(=O)=O [TAZOBACTAM] | 512 | 4.40 | 3.57 | 4.52 | 3.77 | 3.23 | – | – | – |
| O=C(Cc1cccs1)N[C@@H]1C(=O)N2C(C(=O)[O-])=C(C[n+]3ccccc3)CS[C@H]12 | – | – | – | – | – | – | 80 | 16 | 0.21 |
| O=C(O)[C@H]1/C(=C/CO)O[C@@H]2CC(=O)N21 [CLAVULANIC ACID] | – | 4.35 | 4.29 | 4.72 | 3.98 | 3.71 | – | – | – |
| C[C@]1(COC(=O)Cc2ccc(O)c(O)c2)[C@H](C(=O)O)N2C(=O)/C(=C/c3ccccn3)[C@H]2S1(=O)=O | 128 | 6.70 | 6.19 | 5.85 | 5.10 | 6.15 | – | – | – |
| CC1(C)S[C@@H]2[C@H](NC(=O)[C@H](N)c3ccccc3)C(=O)N2[C@H]1C(=O)O | – | – | – | – | – | – | 64 | 357 | 6 |
| O=C(Cc1cccs1)N[C@@H]1C(=O)N2C(C(=O)O)=C(/C=C/c3ccc([N+](=O)[O-])cc3[N+](=O)[O-])CS[C@H]12 | – | – | – | – | – | – | 9 | 94 | 10 |
| CC(=O)OC[C@@]1(C)[C@H](C(=O)O)N2C(=O)/C(=C/c3ccccn3)[C@H]2S1(=O)=O | – | 6.06 | 5.62 | 5.40 | 4.77 | 5.85 | – | – | – |
| Cc1onc(-c2ccccc2)c1C(=O)N[C@@H]1C(=O)N2[C@@H]1SC(C)(C)[C@@H]2C(=O)O | – | – | – | – | – | – | 31 | 577 | 19 |
